Screening results deposited in PubChem by several laboratories.
UBC13 polyUb: inhibitors of human UBC13 polyubiquitin chain formation | hit rate 0.47% among 330,000 | P61088 | inhibition, % at 20 µM | TR-FRET; in the data active = inhibition above about 45%, passing the limit was not always enough; inconclusive = no clear call, values can overlap the other calls
Target sequence (P61088 whole entry, looked up): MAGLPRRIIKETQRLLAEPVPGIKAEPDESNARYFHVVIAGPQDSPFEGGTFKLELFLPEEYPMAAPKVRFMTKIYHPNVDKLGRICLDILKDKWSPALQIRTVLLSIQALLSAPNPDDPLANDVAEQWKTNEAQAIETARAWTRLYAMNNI
PfM18AAP inh-1: blocks P. falciparum M18 aspartyl aminopeptidase; recombinant PfM18AAP, H-Glu-NHMec fluorogenic cleavage; inhibition, % at 7.35 µM; hit rate 1.2% among 290,000;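 active = inhibition above the campaign mean inhibition over all tested compounds plus 3 SD, cut at about 28% in these data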;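 also: 0% = plate median of test compound wells and 100% = 2 mM ZnCl2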
ZTA DNA inh: counter-screen for EBNA-1 inhibitors: inhibitors of Epstein-Barr virus ZTA | AID 2234 | P03206 | hit rate 0.15% among 320,000 | ZTA-DNA binding, fluorescence polarization | inhibition, % at 11 µM; in the data active = inhibition above about 33%
PfG6PD inh: PfG6PD (Plasmodium falciparum) enzyme inhibition; inhibition, % at 20 µM; hit rate 0.78% among 350,000; PfGluPho enzyme, NADPH resazurin-diaphorase fluorescence;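 active = inhibition reaching at least a set limit at 20 µM in the primary screen, cut at about 59% in these data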;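 also: 0% = DMSO wells with substrate and 100% = DMSO wells lacking glucose-6-phosphate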
Apaf1 inhib: blocks human Apaf-1 apoptosome activity. O14727. reconstituted apoptosome caspase-3 activity, DEVD-Rh110 fluorescence. inhibition, % at 20 µM. hit rate 0.71% among 330,000; active = inhibition of at least 40% at 20 µM;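 also: plate controls were DMSO wells for no effect and DEVD-CHO caspase inhibitor wells for full effect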
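detection = Rh110 fluorescence intensity | test system = biochemical Apaf-1 apoptosome reconstitution | also added = cytochrome c and DEVD-Rh110 substrate | schedule = 30 min plus 50 min, RT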
EBNA-1 inhibitor: blocks EBNA-1 binding to DNA; EBNA-1 DNA binding, fluorescence polarization; AID 1950; inhibition, % at 14.8 µM; hit rate 0.34% among 300,000; in the data active = inhibition above about 28%
PfM18AAP inh-2: PfM18AAP inhibition, confirmation. shares compounds with PfM18AAP inh-1. recombinant PfM18AAP, H-Glu-NHMec fluorogenic cleavage. inhibition, % at 7.35 µM. hit rate 28% among 2,400. AID 2170;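 active = mean inhibition over replicate wells above the hit cutoff set for the earlier primary screen, cut at about 29% in these data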;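 also: 0% = median of test compound wells and 100% = 2 mM ZnCl2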
CTSL1 confirm: counter-screen for PFM18AAP inhibitors: confirmation of human cathepsin L inhibitors | shares compounds with PfM18AAP inh-1 | purified cathepsin L1, Z-Leu-Arg-MCA fluorescence | inhibition, % at 5.96 µM | 2,400 tested, under 10 active;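 active = average inhibition across replicates above the hit cutoff set in the earlier primary screen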;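 also: 0% = median of test compound wells and 100% = Z-Phe-Ala-diazomethylketone 1 µM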
Target sequence (P07711 whole entry, looked up): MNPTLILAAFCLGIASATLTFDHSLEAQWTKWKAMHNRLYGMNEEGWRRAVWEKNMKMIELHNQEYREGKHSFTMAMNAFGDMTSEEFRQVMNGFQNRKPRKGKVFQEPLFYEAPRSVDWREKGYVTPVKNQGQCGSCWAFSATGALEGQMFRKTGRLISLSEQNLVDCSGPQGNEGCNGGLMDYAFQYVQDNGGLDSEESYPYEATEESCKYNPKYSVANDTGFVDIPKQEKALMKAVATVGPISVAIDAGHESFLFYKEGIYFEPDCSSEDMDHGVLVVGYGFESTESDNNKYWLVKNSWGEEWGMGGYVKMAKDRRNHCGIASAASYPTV
* marks the source's active call; other numbers are inactive results; ? = inconclusive; · = not tested or not shown. The list is not random: actives were taken first. Their share in the collection is about 2.9%.

SMILES | UBC13 polyUb | PfM18AAP inh-1 | ZTA DNA inh | PfG6PD inh | Apaf1 inhib | EBNA-1 inhibitor | PfM18AAP inh-2 | CTSL1 confirm
COc1cc(N(Cc2ccccc2)Cc2ccccc2)c2ncn(C(C)C)c2c1 | 10 | · | 14 | 29 | 11 | · | · | ·
Cc1nc(-c2ccccc2)sc1C(=O)NN | 5 | 7 | 14 | -12 | -5 | 6 | · | ·
CCN(CC)CCn1c(=S)[nH]c2cc(C(=O)N3CC(C)CC(C)C3)ccc2c1=O (stereo unspecified) | 3 | -4 | -6 | 2 | -5 | -8 | · | ·
c1ccc(-c2cncn2-c2ccccc2)cc1 | 5 | · | -9 | -7 | 10 | 2 | · | ·
NC(=O)c1c(NC(=S)Nc2ccc(F)cc2)sc2c1CCCC2 | ? | 35* | -2 | 17 | 21 | -18 | 3 | 5
CCCCCc1cc(=O)[nH]c(=S)[nH]1 | 3 | 7 | -5 | -1 | 3 | -1 | · | ·
O=C1NC(=S)NC(=O)C1=Cc1ccccc1C(=O)O | · | · | · | -9 | · | · | · | ·
CCOC(=O)C1CCCN(C(=O)c2cc3cc(OC)c(OC)cc3[nH]2)C1 (stereo unspecified) | 12 | -10 | · | -5 | 0 | · | · | ·
CCOC(=O)N1CCN(C(=O)C2CC(=O)N(Cc3ccc(OC)cc3)C2)CC1 (stereo unspecified) | 12 | -6 | -3 | 12 | -3 | 1 | · | ·
O=C1CCC/C(=N\NC(=O)c2ccc(COc3cccc4cccnc34)cc2)C1 | 2 | 16 | 1 | -12 | 1 | 13 | · | ·
O=C(c1cccc(S(=O)(=O)NCc2ccccc2)c1)N1CCN(c2ccccc2)CC1 | 12 | · | · | -4 | 6 | · | · | ·
O=C(Nn1c(O)c(C=C2N=c3ccccc3=N2)sc1=S)c1ccccc1 | -23 | 56* | 3 | -6 | 13 | -2 | -4 | -2
Nc1nc(N)nc(-c2ccc([N+](=O)[O-])o2)n1 | · | · | · | 10 | · | · | · | ·
Cc1c(Br)c(O)c(Br)c2sc(=O)oc12 | -9 | 36* | 2 | 12 | 19 | -1 | -34 | 0
CC(=O)Cn1cnc2c(sc3nc(C)cc(C)c32)c1=O | 1 | 1 | -7 | -2 | 5 | -3 | · | ·
CCCCCC(=O)N/N=C/c1ccc([N+](=O)[O-])o1 | -11 | -1 | 6 | 11 | 6 | -11 | · | ·
CCOCCCNC(=O)/C(C#N)=C/c1ccc(-c2ccc(S(=O)(=O)N3CCOCC3)cc2)o1 | -13 | 3 | 1 | 13 | 14 | -22 | · | ·
Cc1cc(NN)nc(NS(=O)(=O)c2ccc(Cl)cc2)n1 | -3 | 37* | 14 | 11 | 9 | -5 | 22 | -1
CN(C)/C=C1\NC(=S)N(c2ccccc2)C1=O | -8 | 73* | -6 | 47 | 4 | 3 | 51* | 4
Cn1c(N)c(C(=O)N/N=C/c2ccccc2)sc1=S | 2 | 34* | -9 | -4 | -25 | 10 | -35 | 2
CCOc1ccc(NC(=O)c2cc(C3CC3)nc3c2cnn3C(C)C)cc1OC | 3 | · | -10 | 15 | 13 | · | · | ·
Cc1cccc(NC(=O)NNC(=O)c2cc3occc3[nH]2)c1C | -6 | 46* | -14 | 17 | 2 | -2 | 23 | -6
CC(=O)Nc1ccc(S(=O)(=O)NCC(=O)OCc2ccccc2)cc1 | -3 | 2 | 2 | -20 | 8 | 0 | · | ·
CCOC(=O)CN1NC2(CCCC(C)C2)NC1=S (stereo unspecified) | -4 | 43* | 9 | 20 | 11 | -17 | -52 | -1
COc1ccc(/C=N/Nc2nonc2N)cc1 | 8 | 32* | 4 | -2 | -20 | 2 | -30 | -2
SMILES | UBC13 polyUb | PfM18AAP inh-1 | ZTA DNA inh | PfG6PD inh | Apaf1 inhib | EBNA-1 inhibitor | PfM18AAP inh-2 | CTSL1 confirm
O=c1c(-c2ccccc2)c[nH]n1-c1cccc([N+](=O)[O-])c1 | 6 | 9 | -4 | 52 | 1 | -18 | · | ·
CC1(C)CC(=O)C/C(=N\NC(=S)NCc2ccccc2)C1 | 0 | 43* | 12 | 16 | 1 | 4 | 38* | 2
Cn1c2ccccc2c(=O)c2cc(C#Cc3ccsc3)ccc21 | 12 | 8 | 9 | 2 | 22 | -2 | · | ·
Cc1snc2sc(C(=O)c3ccc(F)cc3)c(N)c12 | 8 | 41* | 24 | -2 | -16 | 9 | -38 | 5
CCn1c(-c2cc(-c3ccccc3)sc2N)n[nH]c1=S | -1 | 41* | 6 | 34 | -10 | 2 | 8 | 4
[O-][n+]1cccc2cccc(O)c21 | · | · | · | 41 | · | · | · | ·
COc1ccc(C2NC(=O)NC(C)=C2[N+](=O)[O-])cc1OC (stereo unspecified) | -11 | -1 | -2 | -20 | 0 | -22 | · | ·
COc1ccc(COC(=O)N/N=C(\C)CC(=O)NCc2ccc(Cl)cc2)cc1 | -2 | 2 | 12 | 9 | 1 | -19 | · | ·
CCCCn1c(N)c(N(CC)C(=O)C2=COCCO2)c(=O)[nH]c1=O | -5 | · | 17 | -3 | -6 | -6 | · | ·
CCCCN(C)S(=O)(=O)c1ccc(C(=O)N(CCN(C)C)c2nc3ccc(C)cc3s2)cc1 | 22 | -14 | -10 | -6 | -2 | 2 | · | ·
Cc1onc(-c2ccccc2Cl)c1C(=O)c1ccccc1 | 3 | -5 | -3 | 6 | -4 | -4 | · | ·
Clc1ccc2nc(CSc3ncn[nH]3)cn2c1 | -3 | 43* | -14 | 1 | -2 | -4 | 13 | 7
C(=N\Nc1nc2ccccc2[nH]1)/c1ccc2ncccc2c1 | -18 | -7 | 1 | -3 | 12 | -2 | · | ·
Cc1ccccc1NC(=O)CSc1nc2scc(C)c2c(=O)[nH]1 | 0 | -11 | -16 | -1 | 3 | 4 | · | ·
CC(C)C(=O)Nc1sc2c(c1C#N)CCCCC2 | 3 | 38* | -2 | 15 | 13 | 4 | -1 | -1
O=C1c2cccc3cccc(c23)C(=O)C1(O)O | -29 | · | -14 | 38 | -4 | 2 | · | ·
Cc1scc(C(=O)Nn2cnnc2)c1-c1ccccc1 | 4 | 64* | -4 | -5 | 6 | 1 | 60* | 0
O=C(O)c1cn[nH]c1-n1cnnn1 | -7 | 65* | -2 | -9 | -10 | -2 | 65* | -6
CC(=O)NN1C(=O)c2ccccc2NC1c1ccccc1O (stereo unspecified) | 17 | 42* | 3 | -8 | -3 | -9 | 12 | -2
Cc1cc(N)n2ncc(-c3ccc(F)cc3)c2n1 | 8 | 3 | 3 | 7 | 2 | 1 | · | ·
Cc1ccc(NC(=O)c2ncn[nH]2)cc1 | -7 | 5 | 10 | -5 | -5 | 7 | · | ·
Cc1cc(C)c(S(=O)(=O)Nc2ccc(O)c(Sc3ncn[nH]3)c2)c(C)c1 | -6 | 49* | 3 | 52 | 6 | -5 | 14 | 0
Cc1c(Cl)cccc1NC(=S)Nn1cnnc1 | 0 | 76* | -7 | 37 | -5 | -6 | 76* | 2
COC(/C=C/Nc1ccc(C)cc1)=C(C#N)C#N | -1 | 6 | 3 | 4 | -9 | 10 | · | ·
